Measurements from PMC9585582 (ACS Bio & Med Chem Au, 2022).
Read-outs that look alike come from different tables or passages of the source.

What was measured:
[1] = tested on: microtubules (taxane binding site) in living HeLa cells; test: Competition binding assay with PB-GABA-Taxol in living HeLa cells; settings: read-out: cellular Ki; PB-GABA-Taxol 1.5 μM, verapamil 100 μM, 37 °C, 4% FBS, 3 h, 60K cells/well
[2] = biological target: cross-linked microtubules; settings: cited from earlier work; for Kd: read-out: biochemical Kd; for Ki: read-out: biochemical Ki
[3] = tested on: microtubule network of HeLa cells; test: Confocal microscopy of HeLa cells expressing mScarlet-α-Tubulin; type: cell-based; settings: 1 h at 37 °C
In short: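 HeLa cells transiently transfected to express mScarlet-α-tubulin. Live cells were treated with microtubule modulators for 1 h at 37 °C, and microtubule-network phenotypes were imaged by confocal microscopy.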

[4] = Cytotoxicity toward HeLa cells after 48 h by flow cytometry; type: cell-based; settings: human
[5] = tested on: taxane binding site in living cells; settings: read-out: Ki by confocal microscopy; cited from earlier work
[6] = tested on: microtubules in living HeLa cells; test: Allosteric modulator assay with PB-GABA-Taxol in living HeLa cells; type: binding; settings: allosteric modulator model; PB-GABA-Taxol 1.5 μM, verapamil 100 μM, 3 h, 37 °C
albumin = settings: read-out: Kd for albumin; cited from earlier work
[7] = biological target: purified GDP-bound microtubules; settings: cited from earlier work

CC(=O)O[C@H]1C(=O)[C@@]2(C)[C@H]([C@H](OC(=O)c3ccccc3)[C@]3(O)C[C@H](O)C(C)=C1C3(C)C)[C@]1(OC(C)=O)CO[C@@H]1C[C@@H]2O [baccatin III]
Ki [1]: 17000 ± 3000 nM | Kd ([2]; ref 21): 6700 ± 2000 nM

CO[C@H]1C(=O)[C@]2(C)[C@@H](OC)C[C@H]3OC[C@@]3(OC(C)=O)[C@H]2[C@H](OC(=O)c2ccccc2)[C@]2(O)C[C@H](OC(=O)[C@H](O)[C@@H](NC(=O)OC(C)(C)C)c3ccccc3)C(C)=C1C2(C)C [cabazitaxel]
Ki [1]: 6 nM | Ki ([2]; ref 17): 7.4 ± 0.9 nM

COc1cc2c(c(OC)c1OC)-c1ccc(OC)c(=O)cc1[C@@H](NC(C)=O)CC2 [colchicine]
fluorescent microtubule phenotype [3]: disrupted the microtubule network | IC50 at 48 h [4]: 20 ± 8 nM

CC(=O)O[C@@]12CO[C@@H]1C[C@H](O)[C@@]1(C)C(=O)[C@H](O)C3=C(C)[C@@H](OC(=O)[C@H](O)[C@@H](NC(=O)OC(C)(C)C)c4ccccc4)C[C@@](O)([C@@H](OC(=O)c4ccccc4)[C@H]21)C3(C)C [docetaxel]
Ki [1]: 16 nM | Kd ([2]; ref 17): 6.8 ± 0.2 nM | Kd ([2]; ref 65): 25 ± 0.4 nM | Ki ([2]; cross-linked microtubules): 17 ± 6 nM

C/C(=C\c1csc(C)n1)[C@@H]1C[C@@H]2O[C@]2(C)CCC[C@H](C)[C@H](O)[C@@H](C)C(=O)C(C)(C)[C@@H](O)CC(=O)N1 [ixabepilone]
Ki [5]: 7.6 ± 1.6 nM | Ki [1]: 10 nM

COc1cc2cc(c1Cl)N(C)C(=O)C[C@H](OC(=O)[C@H](C)N(C)C(C)=O)[C@]1(C)O[C@H]1[C@H](C)[C@@H]1C[C@@](O)(NC(=O)O1)[C@H](OC)/C=C/C=C(\C)C2 [maytansine]
cooperativity factor α [6]: 0.21

CC(=O)O[C@H]1C(=O)[C@@]2(C)[C@H]([C@H](OC(=O)c3ccccc3)[C@]3(O)C[C@H](OC(=O)[C@H](O)[C@@H](NC(=O)c4ccccc4)c4ccccc4)C(C)=C1C3(C)C)[C@]1(OC(C)=O)CO[C@@H]1C[C@@H]2O [paclitaxel]
Kd (albumin): 120 nM | Ki [1]: 22 nM | fluorescent microtubule phenotype [3]: enhanced the formation of long microtubule fibers | Kd ([2]; ref 65): 70 ± 0.6 nM | Kd ([2]; ref 66): 15 nM | Kd ([2]; ref 68): 50 nM | Ki ([2]; cross-linked microtubules): 27 ± 11 nM | Ki ([2]; ref 21): 31 nM | Ki ([2]; ref 67): 19 nM

CC[C@]1(O)C[C@@H]2CN(CCc3c([nH]c4ccccc34)[C@@](C(=O)OC)(c3cc4c(cc3OC)N(C)[C@H]3[C@@](O)(C(=O)OC)[C@H](OC(C)=O)[C@]5(CC)C=CCN6CC[C@]43[C@@H]65)C2)C1 [vinblastine]
Kd [7]: 190 to 1000 nM | cooperativity factor α [6]: 0.18
